Converted amounts (≈) assume the structure as drawn. The source made the active and inactive calls. No cut-off for these calls is given here.

Here are results for two compounds from ChEMBL document CHEMBL4680120, “Novel anti-Alzheimer phenol-lipoyl hybrids: Synthesis, physico-chemical characterization, and biological evaluation” (Eur J Med Chem, 2020).

For data set [1], the system named is SH-SY5Y. Nature of the data set: Neuroprotective activity against amyloid beta (1 to 42)-induced toxicity in human SH-SY5Y cells assessed as decrease in APH1alpha mRNA expression at IC50 measured after 48 hrs by SYBR green dye based RT-qPCR analysis. It is filed as functional, cell-based. A digest of the protocol: (§1)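 Differentiated SH-SY5Y cells in 6-well plates treated 48 h with Aβ1-42 (20 μM) with or without hybrid. mRNA of AD-related genes measured by RT-qPCR, normalized to β-actin. Expressed as fold change versus untreated cells. Triplicate experiments.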

Data set [2] deals with SH-SY5Y. As to the kind of experiment: Neuroprotective activity against amyloid beta (1 to 42)-induced toxicity in human SH-SY5Y cells assessed as decrease in MAPT mRNA expression at IC50 measured after 48 hrs by SYBR green dye based RT-qPCR analysis. It is filed as functional, cell-based. An outline of the steps:
as §1

Data set [3] deals with SH-SY5Y. As to the kind of experiment: Neuroprotective activity against amyloid beta (1 to 42)-induced toxicity in human SH-SY5Y cells assessed as increase in ADAM10 mRNA expression at IC50 measured after 48 hrs by SYBR green dye based RT-qPCR analysis. Format: functional, cell-based. An outline of the steps: as §1
Data set [4] in a line: Stability in simulated intestinal fluid at pH 6.8 assessed as relative difference measured after 30 mins in presence of pancreatin by HPLC analysis. It is filed as ADME. To be noted: simulated gi fluid, pH 6.8, 0.5 h. A digest of the protocol:
(§2)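 Incubation in simulated gastric fluid (pH 1.2, pepsin) or simulated intestinal fluid (pH 6.8, pancreatin). Aliquots deproteinized with ice-cold acetonitrile, centrifuged at 4°C and 12000 rpm for 10 min, filtered, analyzed by HPLC. RD% = (Ci − Cf)/Ci × 100. Stable if RD < 5%. Means of three experiments.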

Data set [5] concerns SH-SY5Y. Nature of the data set: Neuroprotective activity against amyloid beta (1 to 42)-induced toxicity in human SH-SY5Y cells assessed as increase in cell viability at 1 to 250 mg/l measured after 48 hrs by LDH release assay. Format: functional, cell-based. To be noted: dose 1-250 mg/L. An outline of the steps: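 SH-SY5Y cells grown in DMEM/F12 with 10% FBS and differentiated with retinoic acid (10 μM), seeded at 1×10^4 per well and cultured 24 h. Cells were given hybrids at 1–250 mg/L with or without Aβ1-42 (20 μM) for 48 h. MTT (5 mg/mL) added for 4 h at 37°C, DMSO solubilization, read at 570/630 nm. LDH read at 450 nm. Five independent experiments.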

Data set [6] relates to SH-SY5Y. Nature of the data set: Neuroprotective activity against amyloid beta (1 to 42)-induced toxicity in human SH-SY5Y cells assessed as decrease in EGFR mRNA expression at IC50 measured after 48 hrs by SYBR green dye based RT-qPCR analysis. Format: functional, cell-based. An outline of the steps: as §1
A short description of data set [7]: Stability in simulated gastric fluid at pH 1.2 assessed as relative difference measured after 15 mins in presence of pepsin by HPLC analysis. The conditions noted are these: isolated protein, pH 1.2, 0.25 h. It is filed as ADME. A digest of the protocol:
as §2

The nature of data set [8]: Stability in simulated intestinal fluid at pH 6.8 assessed as relative difference measured after 15 mins in presence of pancreatin by HPLC analysis. Format: ADME. To be noted: simulated gi fluid, pH 6.8, 0.25 h. A digest of the protocol: as §2
A short description of data set [9]: Stability in simulated intestinal fluid at pH 6.8 assessed as relative difference measured after 180 mins in presence of pancreatin by HPLC analysis. Format: ADME. The conditions noted are these: simulated gi fluid, pH 6.8, 3 h. An outline of the steps: as §2
The nature of data set [10]: Solubility of compound in water by HPLC analysis. Format: physicochemical.
For data set [11], the system named is SH-SY5Y. As to the kind of experiment: Neuroprotective activity against amyloid beta (1 to 42)-induced apoptosis in human SH-SY5Y cells assessed as decrease in DNA condensation at IC50 measured after 48 hrs by Hoechst 33258 staining based fluorescence microscopic assay. Format: functional, cell-based. An outline of the steps:
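Differentiated SH-SY5Y cells, 4×10^4 per well, exposed 48 h to Aβ1-42 (20 μM) with or without hybrid. Fixed in 4% paraformaldehyde for 30 min, stained with Hoechst 33258 for 15 min. Nuclear chromatin condensation and DNA fragmentation scored by fluorescence microscopy at ×200.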

Data set [12] is described as follows: Stability in simulated intestinal fluid at pH 6.8 assessed as relative difference measured after 120 mins in presence of pancreatin by HPLC analysis. It is filed as ADME. To be noted: simulated gi fluid, pH 6.8, 2 h. A digest of the protocol:
as §2

A short description of data set [13]: Stability in simulated intestinal fluid at pH 6.8 assessed as relative difference measured after 60 mins in presence of pancreatin by HPLC analysis. Format: ADME. To be noted: simulated gi fluid, pH 6.8, 1 h. A digest of the protocol:
as §2

Data set [14] deals with SH-SY5Y. As to the kind of experiment: Neuroprotective activity against amyloid beta (1 to 42)-induced apoptosis in human SH-SY5Y cells assessed as necrotic cells at IC50 measured after 48 hrs by Annexin-V/Propidium iodide staining based flow cytometry (reference value: 6.99%). It is filed as functional.
A further data set has as its system Erythrocyte. As to the kind of experiment: Cytoprotective activity against H2O2-induced oxidative damage in human RBC assessed as restoration of antioxidant activity at 50 to 100 uM measured after 72 hrs by TAC assay relative to control. To be noted: dose 50-100 µM. Format: functional.
Data set [15] is described as follows: Stability in simulated intestinal fluid at pH 6.8 assessed as hydrolysis measured immediately in presence of pancreatin by HPLC analysis. Format: ADME. The conditions noted are these: simulated gi fluid. A digest of the protocol: as §2

Take `COc1cc(/C=C/C(=O)NCCCNC(=O)CCCCC2CCSS2)ccc1O` (centres undefined): the result in the data set with SH-SY5Y [1], in the data set on SH-SY5Y [2], in the data set with SH-SY5Y [3], with SH-SY5Y [5], in the data set on SH-SY5Y [6] and with SH-SY5Y [11] was Active. Moreover, the “fold change (FC)” value in [4] was 0.86%; in [7], 0.36%; in data set [8], 0.54%; in data set [9], 3.46%; in data set [12] it was 2.5%; in data set [13] it was 1.04%. In [10], this compound registered a solubility of 49 µg/mL (≈ 112 µM). For the same compound, the Activity in the data set with SH-SY5Y [14] was determined as 1.13%.
In the case of `O=C(CCCCC1CCSS1)NCCCCCOC(=O)Cc1ccc(O)c(O)c1` (centres undefined), the outcome in the data set on SH-SY5Y [1], in the data set with SH-SY5Y [2], in the data set on SH-SY5Y [3], with SH-SY5Y [5], in the data set on SH-SY5Y [6] and in the data set on SH-SY5Y [11] was Active. In addition, the Activity is 79.2% in the data set on Erythrocyte and 1.04% in the data set with SH-SY5Y [14]. In addition, in [7], the “fold change (FC)” value is 35.42%. Besides, the Stabilty result in data set [15] was “Unstable”.
